From ChEMBL document CHEMBL4373721, “Computer-Aided Design of Mastoparan-like Peptides Enables the Generation of Nontoxic Variants with Extended Antibacterial Properties” (J Med Chem, 2019)
Converted amounts (≈) assume the structure as drawn. The source made the active and inactive calls. The rule behind the calls is not given here. Residues, ends and D or L forms follow the SMILES beside them.

How the values were obtained:
[1] = system: Escherichia coli; test: Antibacterial activity against Escherichia coli ATCC 25922 incubated for 18 hrs by spectrophotometry; assay type: functional; conditions: ATCC 25922, 18 h
Outline: (§1)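 Broth microdilution per CLSI in Mueller-Hinton broth. Three colonies grown overnight in MHB at 37 °C, 200 rpm; final inoculum 2-5 x 10^5 CFU/mL. Peptides tested at 2 to 32 μM, chloramphenicol as positive control at the same concentrations. Incubated 18 h at 37 °C, OD600 read. MIC taken as lowest inhibiting concentration; three independent experiments.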

[2] = system: Escherichia coli; test: Antibacterial activity against KPC+ Escherichia coli isolate 001812446 incubated for 18 hrs by spectrophotometry; assay type: functional; conditions: isolate 001812446, 18 h; outline: as §1
[3] = system: HT-29; test: Cytotoxicity in human HT-29 cells assessed as reduction in cell viability incubated for 2 hrs by MTT assay; assay type: functional, cell-based; conditions: HT-29, 2 h
[4] = system: Pseudomonas aeruginosa; test: Antibacterial activity against Pseudomonas aeruginosa PA14 infected in CD-1 IGS mouse model of scarification skin infection assessed as reduction in bacterial counts at 64 uM measured on day 2 to 4 post-infection relative to control; assay type: functional, organism-based; conditions: TDE = time-dependent effect
Outline: (§2)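 Six-week-old female CD-1 IGS mice under isoflurane, back shaved, superficial skin abrasions sparing the dermis. Five minutes later, 5 x 10^7 CFU in 50 μL PBS applied to the wound. Two days later, peptide applied to the same area at 64 µM in 20 µL. Infected skin excised and homogenized for CFU counts two and four days post-infection. Four mice per group, two independent experiments; one-way ANOVA with Dunnett's test.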

[5] = system: Pseudomonas aeruginosa; test: Antibacterial activity against Pseudomonas aeruginosa PAO1 incubated for 18 hrs by spectrophotometry; assay type: functional; conditions: PAO1, 18 h; outline: as §1
[6] = system: Klebsiella pneumoniae; test: Antibacterial activity against Klebsiella pneumoniae ATCC 13883 incubated for 18 hrs by spectrophotometry; assay type: functional; conditions: ATCC 13883, 18 h; outline: as §1
[7] = system: Pseudomonas aeruginosa; test: Antibacterial activity against Pseudomonas aeruginosa PA14 infected in CD-1 IGS mouse model of scarification skin infection assessed as reduction in bacterial counts at 64 uM measured on day 2 post-infection relative to control; assay type: functional; outline: as §2
[8] = system: Pseudomonas aeruginosa; test: Antibiofilm activity against 2 day-old preformed Pseudomonas aeruginosa PAO1 assessed as induction of biofilm eradication at 16 uM incubated for 24 hrs by SYTO-9 dye based by confocal microscopy; assay type: functional, organism-based
Outline: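 Flow-cell biofilms: chambers inoculated with overnight culture diluted to OD600 ~0.5, grown in BM2 with 0.4% glucose. Established biofilms then given continuous flow of peptide at 16 µM in BM2 for 24 h. Stained with SYTO-9 (live) and propidium iodide (dead), imaged by confocal microscopy with 3D reconstruction. Two independent experiments.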

[9] = system: Acinetobacter baumannii; test: Antibacterial activity against Acinetobacter baumannii isolate 003326263 incubated for 18 hrs by spectrophotometry; assay type: functional; conditions: isolate 003326263, 18 h; outline: as §1
[10] = system: Klebsiella pneumoniae; test: Antibacterial activity against KPC+ Klebsiella pneumoniae isolate 001825971 incubated for 18 hrs by spectrophotometry; assay type: functional; conditions: isolate 001825971, 18 h; outline: as §1
[11] = system: Pseudomonas aeruginosa; test: Antibacterial activity against Pseudomonas aeruginosa PA14 infected in CD-1 IGS mouse model of scarification skin infection assessed as reduction in bacterial counts at 64 uM measured on day 4 post-infection relative to control; assay type: functional; outline: as §2
[12] = system: Staphylococcus aureus; test: Antibacterial activity against methicillin-resistant Staphylococcus aureus isolate 713623 incubated for 18 hrs by spectrophotometry; assay type: functional; conditions: isolate 713623, 18 h
Outline: (§3)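 Broth microdilution per CLSI in Mueller-Hinton broth; inocula from three colonies grown overnight at 37 °C, 200 rpm; final 2-5 x 10^5 CFU/mL. Peptides tested at 2 to 32 μM; chloramphenicol at same concentrations as positive control. Plates incubated 37 °C, 18 h; growth read at 600 nm. Three independent experiments.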

[13] = system: Escherichia coli; test: Antibacterial activity against Escherichia coli BL21 incubated for 18 hrs by spectrophotometry; assay type: functional; conditions: BL21, 18 h; outline: as §1
[14] = system: HUVEC; test: Cytotoxicity in HUVEC assessed as reduction in cell viability incubated for 2 hrs by MTT assay; assay type: cell-based; conditions: Homo sapiens
Outline: (§4)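 Cells grown at 37 °C, 5% CO2, passages 2–10, seeded 5 x 10^3 cells/well, attached 24 h. Media refreshed, then peptides added at final 0.781 to 100 μM. Viability reagent added after 2 h, followed by 4 h further incubation. Supernatant replaced by DMSO, absorbance read at 600 nm. Three independent experiments.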

[15] = system: Enterobacter cloacae; test: Antibacterial activity against Enterobacter cloacae isolate 1383251 incubated for 18 hrs by spectrophotometry; assay type: functional; conditions: isolate 1383251, 18 h; outline: as §1
[16] = Induction of hemolysis in human RBC at 100 uM incubated for 1 hr relative to control; assay type: cell-based, Erythrocyte; conditions: red blood cells (RBC), read-out: Activity
Outline: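 Human erythrocytes from healthy volunteers, washed three times in PBS, used as a 0.25% suspension in PBS. Peptides serially diluted, top concentration 100 μM per well. Incubated 1 h at 37 °C, then centrifuged, and supernatant absorbance read at 415 nm. PBS was the negative control and 1% Triton X-100 the 100% lysis control. Three replicates.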

[17] = system: MCF7; test: Cytotoxicity in human MCF7 cells assessed as reduction in cell viability incubated for 2 hrs by MTT assay; assay type: functional, cell-based; conditions: MCF7, 2 h
[18] = system: Staphylococcus aureus; test: Antibacterial activity against Staphylococcus aureus ATCC 12600 incubated for 18 hrs by spectrophotometry; assay type: functional; conditions: ATCC 12600, 18 h; outline: as §1
[19] = system: PC-3; test: Cytotoxicity in human PC3 cells assessed as reduction in cell viability incubated for 2 hrs by MTT assay; assay type: functional, cell-based; conditions: PC-3, 2 h
[20] = system: Pseudomonas aeruginosa; test: Antibacterial activity against Pseudomonas aeruginosa PA14 incubated for 18 hrs by spectrophotometry; assay type: functional; conditions: PA14, 18 h; outline: as §1
[21] = system: 3T3-L1; test: Cytotoxicity in mouse 3T3L1 cells assessed as reduction in cell viability incubated for 2 hrs by MTT assay; assay type: cell-based; conditions: 3T3-L1, 2 h; outline: as §4
[22] = system: Staphylococcus aureus; test: Antibacterial activity against Staphylococcus aureus ATCC 25923 incubated for 18 hrs by spectrophotometry; assay type: functional; conditions: ATCC 25923, 18 h; outline: as §3
[23] = system: Pseudomonas aeruginosa; test: Antibacterial activity against bioluminescent Pseudomonas aeruginosa H1001 incubated for 4 hrs by luminescence based assay; assay type: functional; conditions: H1001, 4 h
Outline: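 Crude peptides released from cellulose spots, two-fold diluted in BM2 (62 mM potassium phosphate pH 7, 2 mM MgSO4, 10 μM FeSO4, 0.4% glucose). Strain fliC::luxCDABE grown in LB to OD600 0.4, diluted 4:100 into BM2, mixed 1:1 with peptide (128 to 2 μM). Shaken 50 rpm, 4 h, 37 °C. Activity scored as luminescence reduction versus untreated cells.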

| Compound | MIC [1] [µM] | MIC [2] [µM] | IC50 [3] [µM] | Activity [4] | MIC [5] [µM] | MIC [6] [µM] | fold change (FC) [7] | Activity [8] | MIC [9] [µM] | MIC [10] [µM] | MIC [12] [µM] | MIC [13] [µM] | IC50 [14] [µM] | MIC [15] [µM] | hemolysis at 1 h, 100 µM [16] [%] | IC50 [17] [µM] | MIC [18] [µM] | IC50 [19] [µM] | MIC [20] [µM] | MIC [23] [µM] | also measured |
| --- | --- | --- | --- | --- | --- | --- | --- | --- | --- | --- | --- | --- | --- | --- | --- | --- | --- | --- | --- | --- | --- |
| CC[C@H](C)[C@H](N)C(=O)N[C@@H](CC(N)=O)C(=O)N[C@@H](CC(C)C)C(=O)N[C@@H](CCCCN)C(=O)N[C@@H](C)C(=O)N[C@@H](CC(C)C)C(=O)N[C@@H](C)C(=O)N[C@@H](C)C(=O)N[C@@H](CC(C)C)C(=O)N[C@@H](C)C(=O)N[C@@H](CCCCN)C(=O)N[C@@H](CCCCN)C(=O)N[C@H](C(=O)N[C@@H](CC(C)C)C(=O)O)[C@@H](C)CC | 32 (≈ 47.4 µg/mL) | > 32 | 25 | Tde | 8 (≈ 11.8 µg/mL) | > 32 | 100 | inactive | > 32 | > 32 | > 32 | 2 (≈ 2.96 µg/mL) | 50 | > 32 | 45 | 25 | 8 (≈ 11.8 µg/mL) | 12.5 | 8 (≈ 11.8 µg/mL) | – | Activity [11]: Active; IC50 [21]: 12.5 µM; MIC [22]: > 32 µM |
| CC[C@H](C)[C@H](N)C(=O)N[C@@H](CC(N)=O)C(=O)N[C@@H](CC(C)C)C(=O)N[C@@H](CCCCN)C(=O)N[C@@H](CCCCN)C(=O)N[C@@H](CC(C)C)C(=O)N[C@@H](C)C(=O)N[C@@H](C)C(=O)N[C@@H](CCCNC(=N)N)C(=O)N[C@H](C(=O)N[C@@H](CCCCN)C(=O)N[C@@H](CCCCN)C(=O)N[C@@H](CCCCN)C(=O)N[C@H](C(=O)O)[C@@H](C)CC)[C@@H](C)CC (H-INLKKLAARIKKKI-OH) | 4 (≈ 6.55 µg/mL) | 8 (≈ 13.1 µg/mL) | > 100 | Tde | 4 (≈ 6.55 µg/mL) | > 32 | 100 | Active | > 32 | > 32 | 8 (≈ 13.1 µg/mL) | 2 (≈ 3.27 µg/mL) | > 100 | > 32 | 8 | > 100 | 4 (≈ 6.55 µg/mL) | > 100 | 4 (≈ 6.55 µg/mL) | 4 (≈ 6.55 µg/mL) | Activity [11]: Active; IC50 [21]: > 100 µM; MIC [22]: 8 µM (≈ 13.1 µg/mL) |
| CC[C@H](C)[C@H](N)C(=O)N[C@@H](CC(N)=O)C(=O)N[C@@H](CCCCN)C(=O)N[C@H](C(=O)N[C@@H](C)C(=O)N[C@@H](CC(C)C)C(=O)N[C@@H](CCCNC(=N)N)C(=O)N[C@H](C(=O)N[C@@H](CC(C)C)C(=O)N[C@@H](C)C(=O)N[C@@H](CCCCN)C(=O)N[C@H](C(=O)N[C@H](C(=O)N[C@@H](CC(C)C)C(=O)O)[C@@H](C)CC)[C@@H](C)CC)[C@@H](C)CC)[C@@H](C)CC (H-INKIALRILAKIIL-OH) | – | – | – | – | – | – | – | – | – | – | – | – | – | – | – | – | – | – | – | 30 (≈ 47.8 µg/mL) | – |
| CC[C@H](C)[C@H](N)C(=O)N[C@@H](CCCCN)C(=O)N[C@@H](CC(C)C)C(=O)N[C@@H](CC(C)C)C(=O)N[C@@H](C)C(=O)N[C@@H](CCCNC(=N)N)C(=O)N[C@H](C(=O)N[C@@H](C)C(=O)N[C@@H](CC(C)C)C(=O)N[C@@H](CCCCN)C(=O)N[C@H](C(=O)N[C@@H](CCCCN)C(=O)N[C@H](C(=O)N[C@@H](CC(C)C)C(=O)O)[C@@H](C)CC)[C@@H](C)CC)[C@@H](C)CC (H-IKLLARIALKIKIL-OH) | – | – | – | – | – | – | – | – | – | – | – | – | – | – | – | – | – | – | – | 30 (≈ 48.2 µg/mL) | – |
| CC[C@H](C)[C@H](NC(=O)[C@H](CCCCN)NC(=O)[C@H](CCCCN)NC(=O)[C@@H](NC(=O)[C@H](CCCCN)NC(=O)[C@H](C)NC(=O)[C@H](C)NC(=O)[C@H](CC(C)C)NC(=O)[C@H](CCCNC(=N)N)NC(=O)[C@H](CCCCN)NC(=O)[C@H](CC(C)C)NC(=O)[C@@H](NC(=O)[C@@H](N)CCCCN)[C@@H](C)CC)[C@@H](C)CC)C(=O)N[C@@H](CC(C)C)C(=O)O (H-KILKRLAAKIKKIL-OH) | 4 (≈ 6.54 µg/mL) | 8 (≈ 13.1 µg/mL) | > 100 | Tde | 4 (≈ 6.54 µg/mL) | 8 (≈ 13.1 µg/mL) | 100 | Active | > 32 | > 32 | > 32 | 2 (≈ 3.27 µg/mL) | > 100 | > 32 | 3 | > 100 | 4 (≈ 6.54 µg/mL) | > 100 | 4 (≈ 6.54 µg/mL) | 4 (≈ 6.54 µg/mL) | fold change (FC) [11]: 1000; IC50 [21]: > 100 µM; MIC [22]: > 32 µM |
| CC[C@H](C)[C@H](NC(=O)[C@H](CCCCN)NC(=O)[C@H](C)NC(=O)[C@H](C)NC(=O)[C@H](CC(C)C)NC(=O)[C@H](CCCNC(=N)N)NC(=O)[C@H](CC(C)C)NC(=O)[C@H](C)NC(=O)[C@H](CC(C)C)NC(=O)[C@H](CCCCN)NC(=O)[C@H](CC(C)C)NC(=O)[C@H](CCCCN)NC(=O)[C@H](CCCCN)NC(=O)[C@H](CCSC)NC(=O)[C@@H]1CCCN1)C(=O)N[C@@H](C)C(=O)N1CCC[C@H]1C(=O)N[C@H](C(=O)N[C@@H](Cc1c[nH]c2ccccc12)C(=O)O)C(C)C (H-PMKKLKLALRLAAKIAPVW-OH) | – | – | – | – | – | – | 100 | – | – | – | – | – | – | – | – | – | – | – | – | – | – |
